Measured values pooled from the literature.
Compare with care: the assays were run in different laboratories.
Target: Serine/threonine-protein kinase D1 (PRKD1, Homo sapiens, UniProt Q15139)
Sequence (Q15139 1-912, as in one of the studies): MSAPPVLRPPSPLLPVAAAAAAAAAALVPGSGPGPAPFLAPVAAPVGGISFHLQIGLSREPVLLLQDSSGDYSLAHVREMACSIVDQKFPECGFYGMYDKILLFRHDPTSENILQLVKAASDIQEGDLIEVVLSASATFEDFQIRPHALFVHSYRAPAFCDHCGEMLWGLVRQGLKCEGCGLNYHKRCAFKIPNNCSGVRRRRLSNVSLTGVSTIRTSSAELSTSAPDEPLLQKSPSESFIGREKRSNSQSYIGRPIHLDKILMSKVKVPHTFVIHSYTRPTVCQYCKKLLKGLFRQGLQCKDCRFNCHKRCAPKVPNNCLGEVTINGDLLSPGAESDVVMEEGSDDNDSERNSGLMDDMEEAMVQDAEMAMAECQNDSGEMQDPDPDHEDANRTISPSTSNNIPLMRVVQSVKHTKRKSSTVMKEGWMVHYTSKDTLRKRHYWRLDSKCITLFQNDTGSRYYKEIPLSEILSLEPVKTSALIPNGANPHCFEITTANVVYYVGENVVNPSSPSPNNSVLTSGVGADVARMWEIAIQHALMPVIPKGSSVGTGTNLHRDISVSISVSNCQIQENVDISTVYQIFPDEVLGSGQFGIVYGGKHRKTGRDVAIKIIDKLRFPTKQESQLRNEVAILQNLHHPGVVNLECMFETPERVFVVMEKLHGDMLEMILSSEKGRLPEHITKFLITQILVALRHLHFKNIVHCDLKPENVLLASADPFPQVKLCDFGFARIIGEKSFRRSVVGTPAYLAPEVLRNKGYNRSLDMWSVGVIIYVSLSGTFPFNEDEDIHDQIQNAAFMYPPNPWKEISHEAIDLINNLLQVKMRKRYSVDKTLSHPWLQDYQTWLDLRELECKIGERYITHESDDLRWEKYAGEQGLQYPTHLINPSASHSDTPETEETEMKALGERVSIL

For `O=C(c1ccc(Nc2nccc(-c3cc4ccccc4s3)n2)cc1)N1CCC(N2CCCC2)CC1`, the remaining binding was 64% (binding, competition with immobilised ligand; 1 µM).
`C[C@H](c1ccnc(Nc2nc3ccc(-c4cc(N(C)C)ncn4)cc3[nH]2)c1)N1CCN(C(=O)CC(F)(F)F)CC1` has a remaining binding of 100% (cell-free assay, competition with immobilised ligand; 0.1 µM).
`C[C@@H](c1ccc(-n2cnc3c(N)ncnc32)cc1)N1CCc2nn(C)c(Cc3ccccc3)c2C1=O` has a remaining binding of 48% (binding, competition with immobilised ligand; 0.1 µM).
`FC(F)(F)Oc1cccc(-c2cnc3ccc(-c4ccncc4)nn23)c1` has a remaining binding of 100% (cell-free assay, competition with immobilised ligand; 5 µM).
With `CNC(=O)[C@@H]1CC[C@@H](n2c(-c3ccc4cnccc4c3)nc3ccc(C(=O)NCc4cccc(C(N)=O)c4)cc32)C1` the remaining binding was 100% (binding, competition with immobilised ligand; 1 µM).
`Cc1cc(NC(=O)c2cccc(S(F)(F)(F)(F)F)c2)cc(-n2ccn3nc(-c4cccnc4)cc23)c1` gave a remaining binding of 100% (cell-free assay, competition with immobilised ligand; 1 µM).
`CN(C)c1ncc(F)c(-c2cnn3ncccc23)n1` gave a remaining binding of 100% (binding; 1 µM).
The remaining binding of `O=S(=O)(NC1CCC(c2cc(F)ccc2F)(S(=O)(=O)c2ccc(Cl)cc2)CC1)C(F)(F)F` (stereo not drawn) is reported as 100% (cell-free assay, competition with immobilised ligand; 1 µM).
With `CN(CCCC(F)(F)F)c1nccc(-c2cnn3ncccc23)n1` the remaining binding was 95% (binding; 1 µM).
`O=C(c1ccc(Nc2ncc(Cl)c(-c3ccc(Cl)s3)n2)cc1)N1CCC(N2CCCC2)CC1` gave a remaining binding of 32% (binding, competition with immobilised ligand; 1 µM).
For `COc1ncc2cc3ccccc3nc2c1C#N`, the remaining binding was 87% (cell-free assay, competition with immobilised ligand; 5 µM).
The remaining binding of `O=C(NCC1CCOCC1)c1n[nH]cc1NC(=O)c1c(F)cccc1F` is reported as 100% (binding, competition with immobilised ligand; 1 µM).
For `C[C@@]1(Cc2ccc(C#N)cc2)C(=O)N(c2cc(Cl)cc(Cl)c2)c2ncc(C(=O)NC3(c4nc(C5CCC5)no4)CC3)n21`, the remaining binding was 86% (cell-free assay, competition with immobilised ligand; 1 µM).
For `Cc1cnn2ncc(-c3ccnc(N(C)C)n3)c2c1`, the remaining binding was 95% (binding; 1 µM).
`CCN1CCN(Cc2ccc(C(=O)Nc3ccc(C)c(Oc4ccc5c(c4)CC(=O)N5)c3)cc2C(F)(F)F)CC1` has a remaining binding of 96% (binding, competition with immobilised ligand; 1 µM).
`c1cnn2ncc(-c3ccnc(N4CCC45COC5)n3)c2c1` has a remaining binding of 87% (binding; 1 µM).
For `c1cncc(-c2cccc(Nc3nccc(NC4CCCCC4)n3)c2)c1`, the remaining binding was 11% (binding, competition with immobilised ligand; 10 µM).
`COCCOc1nc(-c2ccc(Cl)nc2)nc2c1CN(C(=O)c1ncn3ccccc13)CC2` has a remaining binding of 90% (cell-free assay, competition with immobilised ligand; 0.1 µM).
With `N[C@H]1CCN(c2nccc(-c3cnn4ncccc34)n2)C1` the remaining binding was 65% (binding; 1 µM).
`CCCOc1ccc([C@@H]2[C@@H](C(=O)O)[C@H](c3ccc4c(c3)OCO4)CN2CC(=O)Nc2c(CC)cccc2CC)cc1` gave a remaining binding of 96% (cell-free assay, competition with immobilised ligand; 1 µM).
For `CN(C)c1nccc(-c2cnn3ncccc23)n1`, the remaining binding was 57% (binding; 1 µM).
